Experimental data as given in ChEMBL document CHEMBL4402563, “Preclinical Optimization of gp120 Entry Antagonists as anti-HIV-1 Agents with Improved Cytotoxicity and ADME Properties through Rational Design, Synthesis, and Antiviral Evaluation” (J Med Chem, 2020).

Key:
[1] = tested on: Human immunodeficiency virus 1; assay: Antiviral activity against HIV1 HXB2 infected in human TZM-bl cells preincubated for 30 min followed by viral infection and measured after 3 days by luciferase based assay; type: functional, organism-based; details: Human immunodeficiency virus 1, M:B_HXB2R
Procedure, shortened: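 Single-cycle pseudovirus carrying HXB2 Env (CXCR4-tropic), made in HEK293T by co-transfecting an Env-deleted backbone (pSG3Δenv or pNL4-3.Luc.R-E-) with an Env plasmid. TZM-bl cells were seeded at 1 × 10^4/well and grown overnight. Virus was pretreated with graded compound concentrations, then added. Cells were washed and lysed, and IC50 was taken from percent inhibition.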

TZM = assay: Cytotoxicity against human TZM-bl cells incubated for 3 days by MTS assay; type: cell-based; details: 72 h
[2] = tested on: Human immunodeficiency virus 1; assay: Antiviral activity against HIV1-3B infected in human H9 cells assessed as inhibition in cell to cell HIV1 transmission to human TZM-bl acceptor cells incubated for 24 hrs by luciferase based assay; type: functional, organism-based; details: Human immunodeficiency virus 1, 3B
[3] = tested on: Human immunodeficiency virus 1; assay: Antiviral activity against HIV1-ADA infected in human MOLT4 cells assessed as inhibition in cell to cell HIV1 transmission to human TZM-bl acceptor cells incubated for 24 hrs by luciferase based assay; type: functional, organism-based; details: Human immunodeficiency virus 1, 24 h
[4] = tested on: Human immunodeficiency virus 1; assay: microbe, parasite or virus in culture; details: Human immunodeficiency virus 1, subtypeA
[5] = tested on: Human immunodeficiency virus 1; assay: microbe, parasite or virus in culture; details: Human immunodeficiency virus 1, subtypeA; remark: listed apart in the source
[6] = Cytotoxicity against dog Cf2Th-CCR5 cells infected with CD4-dependent pseudovirus HIV1 ADA incubated for 48 hrs by MTS assay

SMILES | IC50 [1] | CC50 (TZM) | other results
NC[C@H](NC(=O)c1ccc(-c2ccc(F)cn2)[nH]1)c1nc(CO)cs1 | > 11 µM | > 138 µM | –
COc1cnc(-n2cnc(C)n2)c2[nH]cc(C(=O)C(=O)N3CCN(C(=O)c4ccccc4)CC3)c12 | < 0.001 µM | – | IC50 [2]: 0.02 µM; IC50 [3]: 0.2 µM
Cc1cc(-c2ccc(C(F)(F)F)cn2)[nH]c1C(=O)N[C@@H](CN)c1nc(CO)cs1 | – | 85 µM | –
Cc1ccc(-c2ccc(C(=O)N[C@@H](CN)c3nc(CO)cs3)[nH]2)nc1 | > 11 µM | > 140 µM | –
NC[C@@H](NC(=O)c1ccc(-c2ccc(Cl)nc2)[nH]1)c1nc(CO)cs1 | > 11 µM | – | –
COc1cc(-c2ccc(C(=O)N[C@H](CN)c3nc(CO)cs3)[nH]2)ccn1 | > 11 µM | – | –
NC[C@H](NC(=O)c1ccc(-c2ncc(Cl)cn2)[nH]1)c1nc(CO)cs1 | > 15.8 µM | > 66 µM | –
NC[C@@H](NC(=O)c1ccc(-c2ccc(C(F)(F)F)cn2)[nH]1)c1nccs1 | 2 µM | 89.3 µM | –
CC(C)(N)[C@@H](NC(=O)c1ccc(-c2ccc(C(F)(F)F)cn2)[nH]1)c1ncc(CO)s1 | 0.52 µM | 74 µM | –
NC[C@H](NC(=O)c1ccc(-c2ccc(C(F)(F)F)cn2)[nH]1)c1nc(CCCO)cs1 | 0.89 µM | 81.2 µM | –
NC[C@@H](NC(=O)c1ccc(-c2ncc(Cl)cn2)[nH]1)c1nc(CO)cs1 | > 15.8 µM | – | –
NC[C@@H](NC(=O)c1ccc(-c2ccc(C(F)(F)F)cn2)[nH]1)c1nc(CO)cs1 | 0.59 µM | 94.3 µM | –
Cc1cc(-c2ccc(C(F)(F)F)cn2)[nH]c1C(=O)N[C@@H](c1ncc(CO)s1)C(C)(C)N | 0.6 µM | 35.3 µM | –
Cc1cc(-c2ccc(C(F)(F)F)cn2)[nH]c1C(=O)N[C@H](CN)c1ncc(CO)s1 | – | 92.8 µM | –
NC[C@@H](NC(=O)c1ccc(-c2ccc(C(F)(F)F)cn2)[nH]1)c1nc(CCO)cs1 | 1.7 µM | 100 µM | –
NC[C@@H](NC(=O)c1ccc(-c2ccc(C(F)(F)F)cc2)[nH]1)c1ncc(CO)s1 | – | 42.4 µM | IC50 [4]: 0.7 µM; IC50 [5]: 0.8 µM
NC[C@H](NC(=O)c1ccc(-c2ccc(C(F)(F)F)cn2)[nH]1)c1nc(CCO)cs1 | 0.76 µM | 91 µM | –
NC[C@@H](NC(=O)c1ccc(-c2ccc(C(F)(F)F)cn2)[nH]1)c1nc(CO)c(CO)s1 | 1.8 µM | > 113 µM | –
NC[C@H](NC(=O)c1ccc(-c2ccc(C(F)(F)F)cn2)[nH]1)c1nc(C(O)CO)cs1 (stereo partly specified) | 3.8 µM | > 113 µM | –
Cc1cc(-c2ccc(Cl)cn2)[nH]c1C(=O)N[C@H](CN)c1ncc(CO)s1 | 1.2 µM | 98.3 µM | –
NC[C@@H](NC(=O)c1ccc(-c2ccc(C(F)(F)F)cn2)[nH]1)c1ncc(C(O)CO)s1 (stereo partly specified) | 2.1 µM | – | –
NC[C@H](NC(=O)c1ccc(-c2ccc(C(F)(F)F)nc2)[nH]1)c1nc(CO)cs1 | 11.9 µM | > 122 µM | –
NC[C@@H](NC(=O)c1ccc(-c2ccc(C(F)(F)F)cn2)[nH]1)c1nc(CCCO)cs1 | 2.3 µM | > 114 µM | –
NC[C@H](NC(=O)c1ccc(-c2ccc(Cl)nc2)[nH]1)c1nc(CO)cs1 | > 11 µM | > 132 µM | –
NC[C@H](NC(=O)c1ccc(-c2ccc(Cl)cn2)[nH]1)c1ncc(CO)s1 | 2.7 µM | 142 µM | –

SMILES | IC50 [1] | CC50 (TZM) | other results
CC(C)(N)[C@H](NC(=O)c1ccc(-c2ccc(C(F)(F)F)cn2)[nH]1)c1nc(CO)cs1 | 0.58 µM | 59 µM | –
Cc1cc(-c2ccc(C(F)(F)F)cn2)[nH]c1C(=O)N[C@H](CN)c1nc(CO)cs1 | – | – | Activity [6]: Non-Toxic
NC[C@@H](NC(=O)c1ccc(-c2ccc(Cl)cn2)[nH]1)c1ncc(CO)s1 | 0.85 µM | 144 µM | –
NC[C@H](NC(=O)c1ccc(-c2ccc(C(F)(F)F)cn2)[nH]1)c1nc(CO)c(CO)s1 | > 13 µM | – | –
NC[C@@H](NC(=O)c1ccc(-c2ccc(Cl)cn2)[nH]1)c1nc(CO)cs1 | 5 µM | > 132 µM | –
Cc1ccc(-c2ccc(C(=O)N[C@H](CN)c3nc(CO)cs3)[nH]2)nc1 | 9.6 µM | – | –
NC[C@H](NC(=O)c1ccc(-c2ccc(C(F)(F)F)cn2)[nH]1)c1nc(CO)cs1 | 0.3 µM | 77.9 µM | –
CC1(C)CC(NC(=O)C(=O)Nc2ccc(Cl)cc2)CC(C)(C)N1 | – | – | Activity [6]: Non-Toxic
NC[C@@H](NC(=O)c1ccc(-c2ccc(C(F)(F)F)cn2)[nH]1)c1ncc(CO)s1 | 0.96 µM | > 122 µM | –
COc1cc(-c2ccc(C(=O)N[C@@H](CN)c3nc(CO)cs3)[nH]2)ccn1 | > 11 µM | > 133 µM | –
NC[C@H](NC(=O)c1ccc(-c2ccc(C(F)(F)F)cn2)[nH]1)c1nccs1 | 1.2 µM | 93.6 µM | –
CC(C)(N)[C@H](NC(=O)c1ccc(-c2ccc(C(F)(F)F)cn2)[nH]1)c1ncc(CO)s1 | 0.5 µM | 42.4 µM | –
Cc1cc(-c2ccc(C(F)(F)F)cn2)[nH]c1C(=O)N[C@H](c1ncc(CO)s1)C(C)(C)N | 0.43 µM | 37.5 µM | –
NC[C@@H](NC(=O)c1ccc(-c2ccc(C(F)(F)F)nn2)[nH]1)c1nc(CO)cs1 | > 12 µM | > 73 µM | –
CC(CN)(NC(=O)c1ccc(-c2ccc(C(F)(F)F)cn2)[nH]1)c1nc(CO)cs1 (racemic) | 5.1 µM | > 70.5 µM | –
NC[C@@H](NC(=O)c1ccc(-c2ccc(F)cn2)[nH]1)c1nc(CO)cs1 | > 11 µM | – | –
Cc1cc(-c2ccc(Cl)cn2)[nH]c1C(=O)N[C@@H](CN)c1ncc(CO)s1 | 2.4 µM | 95 µM | –
NC[C@H](NC(=O)c1ccc(-c2ccc(C(F)(F)F)cn2)[nH]1)c1ncc(C(O)CO)s1 (stereo partly specified) | 5.9 µM | > 113 µM | –
Cc1cc(-c2ccc(C(F)(F)F)cn2)[nH]c1C(=O)NC(C)(CN)c1nc(CO)cs1 (racemic) | 2.6 µM | > 68.3 µM | –
CC(C)(N)[C@@H](NC(=O)c1ccc(-c2ccc(C(F)(F)F)cn2)[nH]1)c1nc(CO)cs1 | 1.7 µM | 61 µM | –
NC[C@H](NC(=O)c1ccc(-c2ccc(C(F)(F)F)nn2)[nH]1)c1nc(CO)cs1 | > 12 µM | – | –
NC[C@@H](NC(=O)c1ccc(-c2ccc(C(F)(F)F)cn2)[nH]1)c1nc(C(O)CO)cs1 (stereo partly specified) | 5.2 µM | – | –
NC[C@H](NC(=O)c1ccc(-c2ccc(C(F)(F)F)cn2)[nH]1)c1ncc(CO)s1 | 1.2 µM | – | –
NC[C@@H](NC(=O)c1ccc(-c2ccc(C(F)(F)F)nc2)[nH]1)c1nc(CO)cs1 | 12.7 µM | – | –
NC[C@H](NC(=O)c1ccc(-c2ccc(Cl)cn2)[nH]1)c1nc(CO)cs1 | 1.7 µM | – | –
